Activity calls are given as the source filed them. The calls are words filed in the database; no cut-off is given here.
Tests used:
[1] = test system: D1; assay: Immunostimulatory activity in C57BL/6 (H-2b) mouse D1 cells assessed as increase in IL-12p40 secretion at 30 pM to 30 nM after 24 hrs by ELISA/DC maturation assay; type: functional, cell-based
Outline: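 Cells were D1, a growth factor-dependent immature spleen-derived dendritic cell line from C57BL/6 (H-2b) mice. Compounds were titrated at 4 concentrations in complete IMDM, with about 40.000 cells per well. After 24 hours at 37°C, supernatant IL-12p40 was measured by ELISA. Assays were run in triplicate, with standard deviation shown.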

[2] = molecular target: Toll-like receptor 2 (Homo sapiens) (UniProt O60603); assay: Activation of human TLR2 expressed in HEK293 cells assessed as IL-8 secretion after 48 hrs by ELISA
[3] = molecular target: Toll-like receptor 2 (Homo sapiens) (UniProt O60603); assay: Activation of human TLR2 expressed in HEK293 cells assessed as IL-8 secretion at 30 to 300 nM after 48 hrs by ELISA

Toll-like receptor 2 (Homo sapiens), sequence (O60603 whole entry): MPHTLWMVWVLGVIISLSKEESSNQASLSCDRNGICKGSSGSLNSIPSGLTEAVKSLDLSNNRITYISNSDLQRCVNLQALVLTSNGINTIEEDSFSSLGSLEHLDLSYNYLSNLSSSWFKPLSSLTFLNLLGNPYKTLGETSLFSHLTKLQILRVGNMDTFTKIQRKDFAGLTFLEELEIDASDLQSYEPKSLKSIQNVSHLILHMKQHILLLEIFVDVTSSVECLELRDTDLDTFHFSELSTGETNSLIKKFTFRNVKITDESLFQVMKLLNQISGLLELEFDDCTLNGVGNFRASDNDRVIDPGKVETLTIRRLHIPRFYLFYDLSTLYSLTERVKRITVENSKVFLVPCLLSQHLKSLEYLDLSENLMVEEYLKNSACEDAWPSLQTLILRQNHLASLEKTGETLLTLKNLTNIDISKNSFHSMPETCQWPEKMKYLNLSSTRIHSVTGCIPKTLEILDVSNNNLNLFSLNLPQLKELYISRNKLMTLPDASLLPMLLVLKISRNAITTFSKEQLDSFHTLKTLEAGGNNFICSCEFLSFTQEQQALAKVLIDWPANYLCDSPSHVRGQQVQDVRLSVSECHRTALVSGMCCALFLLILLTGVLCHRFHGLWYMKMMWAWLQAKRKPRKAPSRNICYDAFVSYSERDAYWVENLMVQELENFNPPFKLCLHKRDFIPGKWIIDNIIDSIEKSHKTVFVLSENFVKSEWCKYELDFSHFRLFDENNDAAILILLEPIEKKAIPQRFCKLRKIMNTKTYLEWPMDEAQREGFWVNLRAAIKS

| Structure (SMILES) | Activity [1] | Activity [2] | Activity [3] |
| --- | --- | --- | --- |
| CCCCCCCCCCCCCCCC(=O)OCC(CSC[C@H](NC(=O)NCCCCCCCCCCCCCC)C(=O)N[C@@H](CN)C(=O)N[C@@H](CCCCN)C(=O)N[C@@H](CCCCN)C(=O)N[C@@H](CCCCN)C(=O)N[C@@H](CCCCN)C(N)=O)OC(=O)CCCCCCCCCCCCCCC (mixture of isomers) | inactive | Dose-dependent effect |  |
| CCCCCCCCCCCCCCCC(=O)OCC(CSC[C@H](NC(=O)NCCCCCCCCCCCCCC)C(=O)N[C@H](CS)C(=O)N[C@@H](CCCCN)C(=O)N[C@@H](CCCCN)C(=O)N[C@@H](CCCCN)C(=O)N[C@@H](CCCCN)C(N)=O)OC(=O)CCCCCCCCCCCCCCC (mixture of isomers) | inactive |  | inactive |
| CCCCCCCCCCCCCCCC(=O)OCC(CSC[C@H](NC(=O)NCCCCCCCCCCCCCC)C(=O)N[C@@H](Cc1cccs1)C(=O)N[C@@H](CCCCN)C(=O)N[C@@H](CCCCN)C(=O)N[C@@H](CCCCN)C(=O)N[C@@H](CCCCN)C(N)=O)OC(=O)CCCCCCCCCCCCCCC (mixture of isomers) | inactive | Dose-dependent effect |  |
| CCCCCCCCCCCCCCCC(=O)OCC(CSC[C@H](NC(=O)NCCCCCCCCCCCCCC)C(=O)N[C@@H](CO)C(=O)N[C@@H](CCCCN)C(=O)N[C@@H](CCCCN)C(=O)N[C@@H](CCCCN)C(=O)N[C@@H](CCCCN)C(N)=O)OC(=O)CCCCCCCCCCCCCCC (mixture of isomers) | Active | Dose-dependent effect |  |
| CCCCCCCCCCCCCCCC(=O)OCC(CSC[C@H](NC(=O)NCCCCCCCCCCCCCC)C(=O)N[C@@H](CC(N)=O)C(=O)N[C@@H](CCCCN)C(=O)N[C@@H](CCCCN)C(=O)N[C@@H](CCCCN)C(=O)N[C@@H](CCCCN)C(N)=O)OC(=O)CCCCCCCCCCCCCCC (mixture of isomers) | Active | Dose-dependent effect |  |
| CCCCCCCCCCCCCCCC(=O)OCC(CSC[C@H](NC(=O)NCCCCCCCCCCCCCC)C(=O)N[C@@H](C)C(=O)N[C@@H](CCCCN)C(=O)N[C@@H](CCCCN)C(=O)N[C@@H](CCCCN)C(=O)N[C@@H](CCCCN)C(N)=O)OC(=O)CCCCCCCCCCCCCCC (mixture of isomers) |  | Dose-dependent effect |  |
| CCCCCCCCCCCCCCCC(=O)OCC(CSC[C@H](NC(=O)NCCCCCCCCCCCCCC)C(=O)N[C@H](C(=O)N[C@@H](CCCCN)C(=O)N[C@@H](CCCCN)C(=O)N[C@@H](CCCCN)C(=O)N[C@@H](CCCCN)C(N)=O)C(C)(C)S)OC(=O)CCCCCCCCCCCCCCC (mixture of isomers) | inactive | Dose-dependent effect |  |
| C=CC[C@H](NC(=O)[C@H](CSCC(COC(=O)CCCCCCCCCCCCCCC)OC(=O)CCCCCCCCCCCCCCC)NC(=O)NCCCCCCCCCCCCCC)C(=O)N[C@@H](CCCCN)C(=O)N[C@@H](CCCCN)C(=O)N[C@@H](CCCCN)C(=O)N[C@@H](CCCCN)C(N)=O (mixture of isomers) | Active | Dose-dependent effect |  |
| C#CC[C@H](NC(=O)[C@H](CSCC(COC(=O)CCCCCCCCCCCCCCC)OC(=O)CCCCCCCCCCCCCCC)NC(=O)NCCCCCCCCCCCCCC)C(=O)N[C@@H](CCCCN)C(=O)N[C@@H](CCCCN)C(=O)N[C@@H](CCCCN)C(=O)N[C@@H](CCCCN)C(N)=O (mixture of isomers) | Active | Dose-dependent effect |  |
| CCCCCCCCCCCCCCCC(=O)OCC(CSC[C@H](NC(=O)NCCCCCCCCCCCCCC)C(=O)N[C@@H](CC)C(=O)N[C@@H](CCCCN)C(=O)N[C@@H](CCCCN)C(=O)N[C@@H](CCCCN)C(=O)N[C@@H](CCCCN)C(N)=O)OC(=O)CCCCCCCCCCCCCCC (mixture of isomers) | Active | Dose-dependent effect |  |
| CCCCCCCCCCCCCCCC(=O)OCC(CSC[C@H](NC(=O)NCCCCCCCCCCCCCC)C(=O)N[C@@H](Cc1ccc2ccccc2c1)C(=O)N[C@@H](CCCCN)C(=O)N[C@@H](CCCCN)C(=O)N[C@@H](CCCCN)C(=O)N[C@@H](CCCCN)C(N)=O)OC(=O)CCCCCCCCCCCCCCC (mixture of isomers) | inactive |  | inactive |
| C=CC[C@@H](NC(=O)[C@H](CSCC(COC(=O)CCCCCCCCCCCCCCC)OC(=O)CCCCCCCCCCCCCCC)NC(=O)NCCCCCCCCCCCCCC)C(=O)N[C@@H](CCCCN)C(=O)N[C@@H](CCCCN)C(=O)N[C@@H](CCCCN)C(=O)N[C@@H](CCCCN)C(N)=O (mixture of isomers) |  |  | inactive |
| CCCCCCCCCCCCCCCC(=O)OCC(CSC[C@H](NC(=O)NCCCCCCCCCCCCCC)C(=O)N[C@@H](CS)C(=O)N[C@@H](CCCCN)C(=O)N[C@@H](CCCCN)C(=O)N[C@@H](CCCCN)C(=O)N[C@@H](CCCCN)C(N)=O)OC(=O)CCCCCCCCCCCCCCC (mixture of isomers) | inactive |  | inactive |
| CCCCCCCCCCCCCCCC(=O)OCC(CSC[C@H](NC(=O)NCCCCCCCCCCCCCC)C(=O)N[C@@H](Cc1ccccc1)C(=O)N[C@@H](CCCCN)C(=O)N[C@@H](CCCCN)C(=O)N[C@@H](CCCCN)C(=O)N[C@@H](CCCCN)C(N)=O)OC(=O)CCCCCCCCCCCCCCC (mixture of isomers) | inactive | Dose-dependent effect |  |
| CCCCCCCCCCCCCCCC(=O)OCC(CSC[C@H](NC(=O)NCCCCCCCCCCCCCC)C(=O)NC[C@H](CCCCN)C(=O)N[C@@H](CCCCN)C(=O)N[C@@H](CCCCN)C(=O)N[C@@H](CCCCN)C(=O)N[C@@H](CCCCN)C(N)=O)OC(=O)CCCCCCCCCCCCCCC (mixture of isomers) | inactive |  | inactive |
| CCCCCCCCCCCCCCCC(=O)OCC(CSC[C@H](NC(=O)NCCCCCCCCCCCCCC)C(=O)NCCC(=O)N[C@@H](CCCCN)C(=O)N[C@@H](CCCCN)C(=O)N[C@@H](CCCCN)C(=O)N[C@@H](CCCCN)C(N)=O)OC(=O)CCCCCCCCCCCCCCC (mixture of isomers) | inactive | Dose-dependent effect |  |
| CCCCCCCCCCCCCCCC(=O)OCC(CSC[C@H](NC(=O)NCCCCCCCCCCCCCC)C(=O)N[C@@H](CCN)C(=O)N[C@@H](CCCCN)C(=O)N[C@@H](CCCCN)C(=O)N[C@@H](CCCCN)C(=O)N[C@@H](CCCCN)C(N)=O)OC(=O)CCCCCCCCCCCCCCC (mixture of isomers) | Active | Dose-dependent effect |  |
| CCCCCCCCCCCCCCCC(=O)OCC(CSC[C@H](NC(=O)NCCCCCCCCCCCCCC)C(=O)N[C@@H](CC#N)C(=O)N[C@@H](CCCCN)C(=O)N[C@@H](CCCCN)C(=O)N[C@@H](CCCCN)C(=O)N[C@@H](CCCCN)C(N)=O)OC(=O)CCCCCCCCCCCCCCC (mixture of isomers) | Active | Dose-dependent effect |  |
| CCCCCCCCCCCCCCCC(=O)OCC(CSC[C@H](NC(=O)NCCCCCCCCCCCCCC)C(=O)N[C@H](C(=O)N[C@@H](CCCCN)C(=O)N[C@@H](CCCCN)C(=O)N[C@@H](CCCCN)C(=O)N[C@@H](CCCCN)C(N)=O)c1cccs1)OC(=O)CCCCCCCCCCCCCCC (mixture of isomers) |  | Dose-dependent effect |  |
| CCCCCCCCCCCCCCCC(=O)OCC(CSC[C@H](NC(=O)NCCCCCCCCCCCCCC)C(=O)NCC(=O)N[C@@H](CCCCN)C(=O)N[C@@H](CCCCN)C(=O)N[C@@H](CCCCN)C(=O)N[C@@H](CCCCN)C(N)=O)OC(=O)CCCCCCCCCCCCCCC (mixture of isomers) |  | Dose-dependent effect |  |
| CCCCCCCCCCCCCCCC(=O)OCC(CSC[C@H](NC(=O)NCCCCCCCCCCCCCC)C(=O)N[C@@H](CCC)C(=O)N[C@@H](CCCCN)C(=O)N[C@@H](CCCCN)C(=O)N[C@@H](CCCCN)C(=O)N[C@@H](CCCCN)C(N)=O)OC(=O)CCCCCCCCCCCCCCC (mixture of isomers) | Active | Dose-dependent effect |  |
| CCCCCCCCCCCCCCCC(=O)OCC(CSC[C@H](NC(=O)NCCCCCCCCCCCCCC)C(=O)N[C@@H](CCCC)C(=O)N[C@@H](CCCCN)C(=O)N[C@@H](CCCCN)C(=O)N[C@@H](CCCCN)C(=O)N[C@@H](CCCCN)C(N)=O)OC(=O)CCCCCCCCCCCCCCC (mixture of isomers) | Active | Dose-dependent effect |  |
